Like-named read-outs stand apart in the source and are kept apart here.
Tests used:
HeLa = test: In vitro anticancer activity, MTT assay, HeLa; type: cell-based, human; conditions: for IC50: Homo sapiens, HeLa, 48 h; for anticancer activity against HeLa cells (in words): MTT, 48 h exposure, compared with the standard cisplatin
Procedure, shortened: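 HeLa cells came from NCCS and were kept in MEM with 10% FBS at 37 °C and 5% CO2. Cells were seeded at 10,000/well in 5% FBS medium and left 24 h to attach. DMSO solutions were diluted in serum-free medium to 6.25–100 µM (five concentrations) and applied for 48 h, in triplicate. MTT was added for 4 h at 37 °C, formazan dissolved in DMSO, and A570 read. % inhibition was taken against untreated control. IC50 came from nonlinear regression against log concentration.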

MCF-7 = test: In vitro anticancer activity, MTT assay, MCF-7; type: cell-based; conditions: for IC50: Homo sapiens, MCF7, 48 h, read-out: IC50 MCF-7; for anticancer activity against MCF-7 cells (in words): MTT, 48 h exposure, compared with the standard cisplatin
α-amylase = test: α-Amylase assay; type: biochemical; conditions: compared to the standard acarbose; 50-1000 μm
Procedure, shortened: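 α-Amylase was used at 0.1 mg/mL in PBS (0.02 mol/L, pH 6.8). Enzyme was preincubated with the test solution at 37 °C for 5 min. The reaction was started with 1.0% (w/v) starch. It was stopped with DNS reagent (1% dinitrosalicylic acid, 0.05% Na2SO3, 1% NaOH), then heated at 100 °C for 5 min and cooled to room temperature. Absorbance was read at 540 nm.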

[1] = read-out: IC50 values, range over MCF-7 and HeLa cells

| Structure (SMILES) | IC50 (HeLa; read-out: IC50 HeLa) [µM] | IC50 (MCF-7) [µM] | inhibitory activity against α-amylase (in words) (α-amylase) | IC50 (HeLa; [1]) [µM] | anticancer activity against HeLa cells (in words) (HeLa) | anticancer activity against MCF-7 cells (in words) (MCF-7) |
| --- | --- | --- | --- | --- | --- | --- |
| O=C(Nc1ccc(F)cc1)Nc1cccc(-c2nnc(C3CCCCC3)o2)c1 [Compound 6a, 1-[3-(5-Cyclohexyl-[1,3,4]oxadiazol-2-yl)-phenyl]-3-(4-fluoro-phenyl)-urea] | 79.7 | 81.6 | moderate activities | – | good activity | good activity |
| COc1cccc(NC(=O)Nc2cccc(-c3nnc(C4CCCCC4)o3)c2)c1 [Compound 6c, 1-[3-(5-Cyclohexyl-[1,3,4]oxadiazol-2-yl)-phenyl]-3-(3-methoxy-phenyl)-urea] | 45.6 | 28.6 | – | 23.5 to 45.6 | significant activity | significant activity |
| O=C(Nc1cccc(-c2nnc(C3CCCCC3)o2)c1)c1ccc(Cl)cc1 [Compound 7a, 4-Chloro-N-[3-(5-cyclohexyl-[1,3,4]oxadiazol-2-yl)-phenyl]-benzamide] | ≥ 100 | ≥ 100 | – | – | – | – |
| Cc1ccc(C(=O)Nc2cccc(-c3nnc(C4CCCCC4)o3)c2)cc1 [Compound 7b, N-[3-(5-Cyclohexyl-[1,3,4]oxadiazol-2-yl)-phenyl]-4-methyl-benzamide] | ≥ 100 | ≥ 100 | – | – | – | – |
| O=C(Cc1ccccc1F)Nc1cccc(-c2nnc(C3CCCCC3)o2)c1 [Compound 7c, N-[3-(5-Cyclohexyl-[1,3,4]oxadiazol-2-yl)-phenyl]-2-(2-fluoro-phenyl)acetamide] | 80.1 | 78.3 | – | – | good activity | good activity |
| O=C(Nc1cccc(-c2nnc(C3CCCCC3)o2)c1)c1cnccn1 [Compound 7e, Pyrazine-2-carboxylic acid [3-(5-cyclohexyl-[1,3,4]oxadiazol-2-yl)-phenyl]-amide] | ≥ 100 | ≥ 100 | moderate activities | – | – | – |
| O=C(Cc1c[nH]c2ccccc12)Nc1cccc(-c2nnc(C3CCCCC3)o2)c1 [Compound 7f, N-[3-(5-Cyclohexyl-[1,3,4]oxadiazol-2-yl)-phenyl]-2-(1H-indol-3-yl)-acetamide] | 100 | ≥ 100 | better than all other compounds | – | – | – |
| O=C(Nc1cccc(-c2nnc(C3CCCCC3)o2)c1)C1CCCC1 [Compound 7g, Cyclopentane carboxylic acid [3-(5-cyclohexyl-[1,3,4]oxadiazol-2-yl)-phenyl]-amide] | ≥ 100 | ≥ 100 | moderate activities | – | – | – |
| Cc1ccc(S(=O)(=O)Nc2cccc(-c3nnc(C4CCCCC4)o3)c2)cc1 [Compound 8a, N-[3-(5-Cyclohexyl-[1,3,4]oxadiazol-2-yl)-phenyl]-4-methyl-benzenesulphonamide] | ≥ 100 | ≥ 100 | – | – | – | – |
| CC(C)(C)c1ccc(S(=O)(=O)Nc2cccc(-c3nnc(C4CCCCC4)o3)c2)cc1 [Compound 8b, 4-tert-Butyl-N-[3-(5-cyclohexyl-[1,3,4]oxadiazol-2-yl)-phenyl]-benzenesulphonamide] | 62.9 | 60.9 | – | – | good activity | good activity |

Now from value to molecule, other results behind:

| IC50 (HeLa; read-out: IC50 HeLa) [µM] | IC50 (MCF-7) [µM] | inhibitory activity against α-amylase (in words) (α-amylase) | IC50 (HeLa; [1]) [µM] | Structure (SMILES) | anticancer activity against HeLa cells (in words) (HeLa) | anticancer activity against MCF-7 cells (in words) (MCF-7) |
| --- | --- | --- | --- | --- | --- | --- |
| 30.4 | 23.5 | moderate activities | 23.5 to 45.6 | Cc1ccc(NC(=O)Nc2cccc(-c3nnc(C4CCCCC4)o3)c2)cc1 [Compound 6b, 1-[3-(5-Cyclohexyl-[1,3,4]oxadiazol-2-yl)-phenyl]-3-p-tolyl-urea] | significant activity | significant activity |
| 58.8 | 62.4 | moderate activities | – | O=C(Nc1cccc(-c2nnc(C3CCCCC3)o2)c1)c1cc(F)cc(F)c1 [Compound 7d, N-[3-(5-Cyclohexyl-[1,3,4]oxadiazol-2-yl)-phenyl]-3,5-difluoro-benzamide] | good activity | good activity |
| ≥ 100 | ≥ 100 | – | – | O=C(Nc1cccc(-c2nnc(C3CCCCC3)o2)c1)c1ccco1 [Compound 7h, Furan-2-carboxylic acid [3-(5-cyclohexyl-[1,3,4]oxadiazol-2-yl)-phenyl]-amide] | – | – |
| ≥ 100 | ≥ 100 | – | – | O=C(C=Cc1ccco1)Nc1cccc(-c2nnc(C3CCCCC3)o2)c1 [Compound 7i, N-[3-(5-Cyclohexyl-[1,3,4]oxadiazol-2-yl)-phenyl]-3-furan-2-yl-acrylamide] | – | – |
| ≥ 100 | ≥ 100 | better than all other compounds | – | O=S(=O)(Nc1cccc(-c2nnc(C3CCCCC3)o2)c1)c1cc(Cl)cc(Cl)c1 [Compound 8c, 3,5-Dichloro-N-[3-(5-cyclohexyl-[1,3,4]oxadiazol-2-yl)-phenyl]-benzenesulphonamide] | – | – |

Source: publication PMC5357090 (Saudi Pharmaceutical Journal : SPJ, 2016)
